# SR-BI uptake up – enhances SR-BI lipid uptake from DiI-HDL | CHO ldlA[mSR-BI] cells, DiI-HDL uptake fluorescence, 3 h; 100 = double the neutral-control signal | activation, % at 12.5 µM | hit rate 0.096% among 320,000;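 active = mean replicate activation of at least 60% and every replicate at or above 60%; inconclusive = mean or all-replicate condition met, but not both; inactive = mean below 60% and not all replicates reaching 60%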;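 also: 0% = median plate neutral-control signal and 100% = twice that signal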
#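 Assay system: CHO ldlA[mSR-BI] cells, LDL receptor-null, SR-BI overexpressing; medium: Ham's F12 with 0.5% BSA, HEPES 25 mM, pH 7.4; also added: DiI-HDL 10 µg/mL; timing: 3 h uptake period with compound, 37 °C; signal: DiI fluorescence, bottom read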
# MITF act – increases MITF-driven TRPM1 promoter luciferase signal; activation, % at 12.5 µM; hit rate 0.75% among 300,000; SK-MEL-5 TRPM1-promoter luciferase, 24 h; % of positive control, neutral wells = 0;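 active = mean activation of at least 80% with every replicate also reaching 80%; inconclusive = mean reaches 80% but some replicate falls short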;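 also: 0% = neutral control wells and 100% = parthenolide positive control wells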
# Wnt bcat act – activators of Wnt/beta-catenin signaling. Wnt/beta-catenin reporter cell assay, activator, plate reader. activation, % at 9.35 µM. hit rate 1.2% among 300,000. AID 743398; in the data active = activation above about 30%, passing the limit was not always enough; inconclusive = no clear call, values can overlap the other calls;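 also: 0% = neutral control wells and 100% = positive control wells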
# HSF-1 act – increases HSF-1 driven luciferase reporter signal. NIH3T3-HGL HSF-1 luciferase reporter, MG132, 8 h; 100% = twice DMSO control signal. activation, % at 9 µM. hit rate 1.7% among 300,000;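 active = mean replicate activation of at least 50% with a set share of replicates each reaching 50%; inconclusive = only one of those two conditions met; inactive = mean below 50% and too few replicates reaching it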;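 also: 0% = median of the neutral control wells and 100% = twice that signal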
# SR-BI DiI inh – mouse SR-BI HDL lipid transfer inhibition; inhibition, % at 12.5 µM; hit rate 0.96% among 320,000; Q61009; ldlA[mSR-BI] CHO cells, DiI-HDL uptake fluorescence, 3 h;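 active = mean replicate inhibition of at least 70% and a set share of replicates each scoring 70 or more; inconclusive = meets just one of the two criteria; inactive = fails both criteria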;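 also: 0% = median of neutral control wells and 100% = median of positive control wells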
# Target sequence (Q61009 whole entry, looked up): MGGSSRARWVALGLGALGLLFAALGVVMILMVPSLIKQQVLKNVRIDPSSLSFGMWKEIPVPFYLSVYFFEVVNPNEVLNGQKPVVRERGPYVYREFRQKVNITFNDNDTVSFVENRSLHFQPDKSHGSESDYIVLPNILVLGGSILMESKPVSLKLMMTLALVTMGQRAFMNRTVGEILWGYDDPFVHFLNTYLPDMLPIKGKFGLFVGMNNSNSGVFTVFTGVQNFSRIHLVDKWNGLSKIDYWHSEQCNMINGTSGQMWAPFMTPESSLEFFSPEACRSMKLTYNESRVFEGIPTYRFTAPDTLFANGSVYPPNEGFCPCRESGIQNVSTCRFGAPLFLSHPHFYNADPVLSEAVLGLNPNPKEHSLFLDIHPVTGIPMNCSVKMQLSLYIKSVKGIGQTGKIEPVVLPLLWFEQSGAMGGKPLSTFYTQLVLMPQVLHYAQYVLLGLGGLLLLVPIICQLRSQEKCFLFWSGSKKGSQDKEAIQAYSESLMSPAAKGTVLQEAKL
# The depositor's hits bear a star; u = inconclusive; x = no result shown. Only some compounds are listed: those with a hit (about 3.6% of all), similar ones and a draw of the others.
SMILES,SR-BI uptake up,MITF act,Wnt bcat act,HSF-1 act,SR-BI DiI inh
COc1ccc(-c2nnc(Nc3ccc(CC(N)=O)cc3)c3ccccc23)cc1,-24,0,x,57*,24
COC(=O)[C@@]12C[C@@H](CC(=O)N3CCC(c4ccccc4)CC3)C(=O)N(Cc3ccc4c(c3)OCO4)C1=CCC(C)(C)C2,x,x,-2,x,x
CC(C)C[C@H](NS(=O)(=O)c1ccc(F)cc1F)C(=O)N1CCC[C@H]1C(=O)NCc1ccccc1,x,x,-2,x,x
CCOC(=O)c1ccc(NC(=O)/C=C/c2cccs2)cc1,-33,88*,25,53*,33
CCOC(=O)c1c(NC(=O)C2=C(C)NC(=S)NC2c2ccc(F)cc2)sc(C)c1C (configuration not stated),-71,2,0,x,71*
Cc1sc2ncnc(Nc3ccccc3)c2c1C,-12,16,1,15,12
COC(=O)c1ccc(COc2cc(O)c3c(c2)OC(C)(C)CC3=O)cc1,-31,32,-1,18,31
CC(C)NC(=O)c1cc(C2CCCCN2S(=O)(=O)c2cccc3cccnc23)on1 (configuration not stated),x,x,0,x,x
COc1ccc(-c2[nH]c(-c3ccc(Cl)cc3)nc2SCC(=O)Nc2nccs2)cc1,-83,14,-4,21,83*
Cc1cccnc1Nc1nc(-c2ccccn2)cs1,-4,-38,x,350*,4
O=C(NNC(=S)NC(=O)c1ccco1)c1ccc(NC(=O)c2ccccc2)cc1,-41,-21,-2,-11,41
CC(=O)Nc1cccc(-c2ccnc3c2CC(C)(C(=O)Nc2cccc(OC(F)(F)F)c2)O3)c1 (configuration not stated),x,x,-13,x,x
COC(=O)[C@@]12C[C@@H](CC(=O)N3CCN(C(=O)C4CC4)CC3)C(=O)N(Cc3ccco3)C1=CCC(C)(C)C2,x,x,-2,x,x
CCCOc1ccc(/C=N/Nc2cccc([N+](=O)[O-])c2)c(O)c1,-49,84*,x,6,49
CCN(CC)S(=O)(=O)c1ccc(C(O)=C(C#N)c2nc3ccccc3n2C)cc1,-12,1,-3,x,12
O=C(N/N=C/C(Br)=C/c1ccccc1)c1cccs1,-23,63,u,130*,23
N#Cc1ccc(Cl)cc1NC(=O)COC(=O)c1ccc(S(=O)(=O)N2CCCC2)cc1,40,x,2,55*,-40
Oc1ccc(C[C@H]2CNC(=S)N2CC2CCCN2C[C@H](Cc2ccc(O)cc2)N2C[C@H](Cc3ccc(O)cc3)N(CC3CCCCCC3)C2=S)cc1 (some centres not stated),186*,-72,-13,x,-186
C(=C\c1ccccc1)/C=N/N1CCN(c2ccccn2)CC1,-24,85*,x,14,24
CCOC(=O)C1=CCN(S(=O)(=O)c2ccc(C)cc2)C1c1cccc(Cl)c1 (configuration not stated),x,x,-3,x,x
COc1cc2ccccc2cc1C(=O)Nc1ccc(C)cn1,-21,35,35*,49,21
CC1Cc2ccccc2N1Cc1cc(=O)c(OCC(=O)Nc2ccccc2)co1 (configuration not stated),-3,-7,-2,-8,3
CC(/C=C/c1ccco1)=N/NC(=O)OC(C)(C)C,16,33,57*,8,-16
COc1ccc(Cl)cc1NC(=O)c1c(-c2ccccc2)noc1C,-76,-9,x,38,76*
O=C(COC(=O)C1CCN(S(=O)(=O)c2cccc3cccnc23)CC1)c1ccc([N+](=O)[O-])cc1,-13,-9,x,107*,13
SMILES,SR-BI uptake up,MITF act,Wnt bcat act,HSF-1 act,SR-BI DiI inh
O=c1c2ccccc2cnn1-c1ccc2ccccc2c1,18,29,x,62*,-18
O=C(O)CSc1c(-c2ccccc2)[nH]c2ccccc12,-11,-16,5,70*,11
COC(=O)Cc1nnn2c1[C@H](C)[C@@H](OC)c1ccc(C(F)(F)F)cc1-2,x,x,2,x,x
Cc1ccc(NC(=O)C2(C)CCN2Cc2cccc3c2OCO3)cc1O (configuration not stated),x,x,-2,x,x
O=C(Nc1ccc2c(c1)[C@@H]1C[C@@H](CC(=O)N3CCOCC3)O[C@@H](CO)[C@@H]1O2)NC1CCCC1,x,x,-1,x,x
COc1cc2cc3c(N)c(C(=O)NCc4ccco4)sc3nc2cc1OC,-38,x,11,30,38
Nc1n[nH]c2cc(=O)n(-c3cccc(C(F)(F)F)c3)nc12,7,13,12,-2,-7
Cc1ccc(SCC(=O)NC(C)(C)C)cc1,19,x,33*,14,-19
C/C(=N\NC(=O)c1ccoc1C)c1cccc2ccccc12,14,9,-3,57*,-14
CCN(CC(=O)Nc1c(F)cccc1F)C(=O)CNC(=O)c1ccc2ccccc2c1,-18,11,-2,x,18
COc1ccc(C(=O)/C=C2\Sc3ccccc3N2C)cc1,-28,8,13,56*,28
Cc1nn(-c2ccccc2)c(N2CCCC2)c1/C=N/Nc1ccc(S(N)(=O)=O)cc1[N+](=O)[O-],-80,14,-2,3,80*
COC(=O)[C@]12C[C@H](CC(=O)NCCc3ccccc3OC)C(=O)N(CCC3=CCCCC3)C1=C[C@H](COCc1ccccc1)O[C@@H]2C,x,x,-2,x,x
Cc1cccn2cc(-c3ccc(Cl)cc3)nc12,-31,6,10,34,31
O=Cc1ccccc1OCCCOc1cccc2cccnc12,-20,28,-3,30,20
[O-]/[N+](=C\C=C\c1ccccc1)c1ccccc1,10,94*,29,62*,-10
COc1ccc(-c2ccc3c(n2)CCCN3S(=O)(=O)c2cccs2)cc1,x,x,3,x,x
COC(=O)N/N=C/c1cc(Cl)cc(Cl)c1OCc1ccc(F)cc1,-84,11,x,19,84*
COc1cccc(-c2ccc(CN3C(C(C)C)C(=O)N(Cc4cn(CCC5OCCO5)nn4)CCS3(=O)=O)cc2)c1OC (configuration not stated),x,x,1,x,x
CC1=NNC(=O)C1C(c1ccccc1)C1C(=O)NN=C1C (configuration not stated),x,x,x,128*,x
COc1ccc(C(=O)/C=C/Nc2ccc(NC(C)=O)cc2)cc1OC,-46,19,x,-3,46
Cc1ccc(OCC(=O)Nc2ccccc2F)cc1,13,x,41*,56*,-13
O=C(Nc1nccs1)c1sc2cc(Cl)ccc2c1Cl,-11,x,76*,56*,11
O=C(N/N=C/c1ccccc1Cl)c1ccncc1,-1,x,10,2,1
COc1cccc(C(=O)Nc2cccc(-c3ccc(N4CCOCC4)nn3)c2)c1,-48,137*,22,16,48
Cc1ccccc1-c1cc2nc(Oc3cccc4ccccc34)n(C)c(=O)c2s1,x,x,0,x,x
O=C(Cc1cccc(NC(=O)C2CCCN(C(=O)C3CCCC3)C2)c1)Nc1ccc(C(=O)N2CCCCC2)cc1 (configuration not stated),-63,-3,-3,x,63
Cc1ccccc1-c1cc2nc(OCC3CCCO3)n(C)c(=O)c2s1 (configuration not stated),x,x,-1,x,x
C[C@@H]1CN(S(=O)(=O)C(C)(C)C)[C@H](CCO)/C1=C\CCO,x,x,-1,x,x

# Screens from PubChem BioAssay.
